In ChEMBL document CHEMBL4257556, “Novel 1,3,4-thiadiazole-chalcone hybrids containing catechol moiety: synthesis, antioxidant activity, cytotoxicity and DNA interaction studies” (Medchemcomm, 2018):
Activity calls are given as the source filed them. No cut-off for these calls is given here.

How the values were obtained:
[1] = tested on: HeLa; assay: Upregulation of miR-206 expression in human HeLa cells at 10 uM after 24 hrs by RT-qPCR method; assay type: functional, cell-based
[2] = tested on: MRC5; assay: Cytotoxicity against human MRC5 cells assessed as decrease in cell survival after 72 hrs by MTT assay; assay type: cell-based; conditions: MRC5, 72 h
How it was run: (§1)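 HeLa (2000/well), A549 and MRC-5 (5000/well) seeded 20 h before treatment; HL-60 (7000/well) 2 h before. Five concentrations (6.25–100 μM or 3.125–50 μM) from 5 mM DMSO stocks, final DMSO ≤1%, 72 h; survival by MTT. Cisplatin positive control; three independent experiments in triplicate.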

[3] = tested on: HeLa; assay: Downregulation of miR-21 expression in human HeLa cells at 10 uM after 24 hrs by RT-qPCR method; assay type: functional, cell-based
[4] = tested on: HeLa; assay: Cell cycle arrest in human HeLa cells assessed as accumulation at sub-G1 phase at IC50 and 2 times IC50 after 24 hrs by propidium iodide staining-based flow cytometric method; assay type: functional
How it was run: (§2)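 HeLa cells treated 24 h at IC50 or 2×IC50 (from 72 h assay), fixed in 70% ethanol, stored at –20 °C ≥1 week, RNase A 30 min 37 °C, propidium iodide stained; flow cytometry, 10 000 gated events. Mean ± SD of three independent experiments; one-way ANOVA with Dunnett's post-test, p < 0.05.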

[5] = tested on: MRC5; assay: Induction of DNA damage in human MRC5 cells assessed as formation of DNA breaks at 25 uM after 24 hrs by comet assay relative to control; assay type: functional
How it was run: (§3)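 MRC-5 cells exposed 24 h to 3.125–25 μM compound; DNA damage scored as % tail DNA (tail intensity) by comet assay. PBS negative control; H2O2 50 μM 5 min in-gel positive control. Triplicate, repeated twice; mean ± SD.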

[6] = tested on: A549; assay: Cytotoxicity against human A549 cells assessed as decrease in cell survival after 72 hrs by MTT assay; assay type: functional, cell-based; conditions: A549, 72 h; how it was run: as §1
[7] = tested on: HeLa; assay: Cell cycle arrest in human HeLa cells assessed as accumulation at sub-G1 phase at 2 times IC50 after 24 hrs in presence of caspase-9 inhibitor Z-LEHD-FMK by propidium iodide-staining based flow cytometric method; assay type: functional
How it was run: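 HeLa cells pretreated 2 h with 40 μM peptide caspase inhibitor (Z-DEVD-FMK caspase-3, Z-IETD-FMK caspase-8 or Z-LEHD-FMK caspase-9), then exposed to 2×IC50 compound; subG1 fraction by propidium iodide flow cytometry, compared with samples lacking inhibitor.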

[8] = tested on: DNA; assay: Induction of Escherichia coli pUC19 DNA cleavage after 90 mins by agarose gel electrophoresis method; assay type: nucleic-acid assay
How it was run: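 Plasmid pUC19 (from E. coli XL1 blue; 460 ng, 12 nM) incubated with compound (0.05–0.4 mM; from 2 mM DMSO stock) in 20 μL 40 mM bicarbonate pH 8.4 at 37 °C for 90 min; 1% agarose gel in TAE at 80 V, ethidium bromide staining, UV at 312 nm; supercoiled/nicked/linear forms scored.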

[9] = tested on: Calf thymus DNA; assay: Binding affinity to calf thymus DNA at 10 to 40 uM after 90 mins by UV/visible spectrophotometric analysis; assay type: nucleic-acid assay; conditions: Bos taurus
How it was run: (§4)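 CT-DNA stock in 10 mM Tris-HCl pH 7.9 (A260/A280 1.89–2.01; concentration from ε260 6600 M–1 cm–1). Compound (10, 20 or 40 μM) plus CT-DNA (95 μM) in 40 mM bicarbonate pH 8.4, 37 °C 90 min; spectra 200–800 nm. Hyper/hypochromism at 259 nm from bound versus summed free compound and DNA extinction; triplicate.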

[10] = tested on: HeLa; assay: Prooxidant activity in human HeLa cells assessed as increase in H2O2-induced reactive oxygen species at 10 uM preincubated for 24 hrs followed by H2O2 addition and measured after 30 mins by dichlorofluorescein dye-based flow cytometric method; assay type: functional, cell-based
How it was run: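 HeLa cells pretreated 24 h with 10 μM compound, washed, loaded with 30 μM DCFH-DA in PBS 45 min at 37 °C. One portion read directly (endogenous ROS); other portion exposed to 10 mM H2O2 30 min at 37 °C. DCF green fluorescence by flow cytometry, 20 000 events per sample; mean ± SD of two independent experiments.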

[11] = tested on: Calf thymus DNA; assay: Binding affinity to calf thymus DNA assessed as hyperchromism at 20 uM after 90 mins by UV/visible spectrophotometric analysis; assay type: nucleic-acid assay; conditions: Bos taurus; how it was run: as §4
[12] = tested on: HeLa; assay: Downregulation of MMP2 gene expression in human HeLa cells at 10 uM after 24 hrs by RT-qPCR method; assay type: functional, cell-based
[13] = tested on: Calf thymus DNA; assay: Binding affinity to calf thymus DNA assessed as hyperchromism at 10 uM after 90 mins by UV/visible spectrophotometric analysis; assay type: nucleic-acid assay; conditions: Bos taurus; how it was run: as §4
[14] = tested on: HeLa; assay: Downregulation of miR-133b expression in human HeLa cells at 10 uM after 24 hrs by RT-qPCR method; assay type: functional, cell-based
[15] = tested on: HeLa; assay: Cell cycle arrest in human HeLa cells assessed as accumulation at G2/M phase at 2 times IC50 after 24 hrs by propidium iodide staining-based flow cytometric method; assay type: functional; how it was run: as §2
[16] = tested on: HeLa; assay: Cell cycle arrest in human HeLa cells assessed as decrease in cell levels at G1 phase at 2 times IC50 after 24 hrs by propidium iodide staining-based flow cytometric method; assay type: functional; how it was run: as §2
[17] = Antioxidant activity assessed as DPPH free radical scavenging activity after 30 mins; assay type: functional
How it was run: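 DPPH (0.05 mM in methanol) mixed with equal volume of compound (DMSO solution diluted in methanol), kept in dark at room temperature 30 min; absorbance at 517 nm, methanol control, ascorbic acid positive control. IC50 = concentration giving 50% of maximum scavenging; mean ± SD of independent triplicate experiments.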

[18] = tested on: Calf thymus DNA; assay: Displacement of Hoechst 33258 from calf thymus DNA assessed as quenching constant by fluorescence spectrophotometric analysis; assay type: nucleic-acid assay; conditions: Bos taurus
How it was run: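 CT-DNA 100 μM (per phosphate) in 40 mM bicarbonate pH 8.4 pretreated 20 min with Hoechst 33258 (28 μM final), then compound added stepwise. Excitation 350 nm, emission 390–550 nm, read at 444 nm, 10 nm slits; H–DNA as control. Quenching constant K by Stern–Volmer, I0/I versus r = [compound]/[DNA]; triplicate.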

[19] = tested on: HL-60; assay: Cytotoxicity against human HL60 cells assessed as decrease in cell survival after 72 hrs by MTT assay; assay type: functional, cell-based; conditions: HL-60, 72 h; how it was run: as §1
[20] = tested on: DNA; assay: Reversal of Fe2+-induced Escherichia coli pUC19 DNA cleavage at 1:2 compound to Fe2+ mole ratio after 90 mins by agarose gel electrophoresis method; assay type: functional
How it was run: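 Compound (4 μL of 2 mM) preincubated with FeSO4 (1 or 2 μL of 8 mM; compound:Fe 1:1 or 1:2) in bicarbonate buffer 60 min at 37 °C, then pUC19 added for another 90 min; products resolved on 1% agarose gel, ethidium bromide stained.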

[21] = tested on: MRC5; assay: Induction of DNA damage in human MRC5 cells assessed as formation of DNA breaks after 24 hrs by comet assay; assay type: functional, cell-based; how it was run: as §3
[22] = tested on: Calf thymus DNA; assay: Binding affinity to calf thymus DNA assessed as hyperchromism at 40 uM after 90 mins by UV/visible spectrophotometric analysis; assay type: nucleic-acid assay; conditions: Bos taurus; how it was run: as §4
[23] = tested on: HeLa; assay: Upregulation of MMP9 gene expression in human HeLa cells at 10 uM after 24 hrs by RT-qPCR method; assay type: functional, cell-based
[24] = tested on: HeLa; assay: Downregulation of miR-155 expression in human HeLa cells at 10 uM after 24 hrs by RT-qPCR method; assay type: functional, cell-based

Cc1cccc(C(=O)/C=C/c2ccc(C(=O)Nc3nnc(-c4ccc(O)c(O)c4)s3)cc2)c1
Activity [1]: Active | IC50 [2]: 34.2 µM | Activity [3]: inactive | Activity [4]: Active | Activity [5]: 38% | IC50 [6]: 27.9 µM | Activity [7]: inactive | Activity [8]: inactive | Activity [9]: Active | Activity [10]: inactive | Activity [11]: -7.36% | Activity [12]: Active | Activity [13]: -13.7% | Activity [14]: Active | Activity [15]: Active | Activity [16]: Active | IC50 [17]: 17.2 µM | K [18]: 2.95 | IC50 [19]: 8.39 µM | Activity [20]: Active | Activity [21]: Dose-dependent effect | Activity [22]: -4.9% | Activity [23]: Active | Activity [24]: inactive
